Assay results taken from ChEMBL document CHEMBL5214971, “Multiple approaches to repurposing drugs for neuroblastoma” (Bioorg Med Chem, 2022).

Assays:
HT-1080 = assay: Anticancer activity against human HT-1080 cells assessed as reduction in cell viability incubated for 48 hrs by resazurin dye based fluorescence assay; type: functional; settings: HT-1080, 48 h
In short: (§1)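 Cells seeded at 1×10^4 cells/well in DMEM/Ham's F12 (1:1, L-glutamine, 15 mM HEPES) with 10% FBS, 37°C, 5% CO2. Compounds in DMSO, 50 μM then two-fold over 8 further dilutions to 0.195 μM; 0.5% DMSO final. 48 h exposure. Resazurin 0.0125 mg/ml final, read 3 h (HT1080) or 8 h (SH-SY5Y, SK-N-AS) at Ex 544/Em 590 nm. Inhibition relative to DMSO control; triplicates, ≥2 experiments.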

SH-SY5Y = assay: Anticancer activity against human SH-SY5Y cells assessed as reduction in cell viability incubated for 48 hrs by resazurin dye based fluorescence assay; type: functional; in short: as §1
SK-N-AS = assay: Anticancer activity against human SK-N-AS cells assessed as reduction in cell viability incubated for 48 hrs by resazurin dye based fluorescence assay; type: functional; in short: as §1
[1] = Cytotoxicity against human HeLa cells assessed as reduction in cell viability incubated for 48 hrs by CellTiter Glo assay; type: toxicity, cell-based
[2] = target: Calcium/calmodulin-dependent protein kinase type 1 (Homo sapiens) (UniProt Q14012); assay: Inhibition of CAMK1 (unknown origin) at 1 uM by Adapta assay
[3] = target: Maternal embryonic leucine zipper kinase (Homo sapiens) (UniProt Q14680); assay: Inhibition of MELK (unknown origin) at 1 uM by Adapta assay
[4] = Cytotoxicity against human A549-ACE2 cells expressing ACE2 assessed as reduction in cell viability by CytoTox-Glo assay; type: toxicity, cell-based
[5] = Cytotoxicity against African green monkey Vero 76 cells assessed as reduction in cell viability; type: toxicity, cell-based; settings: African green monkey (Chlorocebus sabaeus)
[6] = target: Cathepsin D (Homo sapiens) (UniProt P07339); assay: Inhibition of cathepsin D (unknown origin) using MCA labelled GKPILFFRLK(Dnp)-D-R-NH as substrate at 200 uM preincubated for 15 mins followed by substrate addition and measured after 2 hrs by fluorometer analysis; settings: time 135.0 min
Sequence of Cathepsin D (Homo sapiens) (P07339 65-162 limits assumed): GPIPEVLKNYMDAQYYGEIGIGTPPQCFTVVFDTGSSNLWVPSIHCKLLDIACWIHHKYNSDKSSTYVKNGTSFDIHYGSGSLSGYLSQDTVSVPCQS
Sequence of Cathepsin D (Homo sapiens) (P07339 169-412 limits assumed): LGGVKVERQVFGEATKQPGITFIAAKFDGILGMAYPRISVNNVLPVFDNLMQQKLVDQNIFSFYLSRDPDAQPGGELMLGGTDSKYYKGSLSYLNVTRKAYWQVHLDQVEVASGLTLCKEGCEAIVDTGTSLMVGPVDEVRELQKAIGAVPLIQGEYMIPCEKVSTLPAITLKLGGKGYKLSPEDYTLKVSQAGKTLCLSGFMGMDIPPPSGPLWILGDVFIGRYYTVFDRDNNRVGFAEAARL

Sequence of Maternal embryonic leucine zipper kinase (Homo sapiens) (Q14680 whole entry, looked up): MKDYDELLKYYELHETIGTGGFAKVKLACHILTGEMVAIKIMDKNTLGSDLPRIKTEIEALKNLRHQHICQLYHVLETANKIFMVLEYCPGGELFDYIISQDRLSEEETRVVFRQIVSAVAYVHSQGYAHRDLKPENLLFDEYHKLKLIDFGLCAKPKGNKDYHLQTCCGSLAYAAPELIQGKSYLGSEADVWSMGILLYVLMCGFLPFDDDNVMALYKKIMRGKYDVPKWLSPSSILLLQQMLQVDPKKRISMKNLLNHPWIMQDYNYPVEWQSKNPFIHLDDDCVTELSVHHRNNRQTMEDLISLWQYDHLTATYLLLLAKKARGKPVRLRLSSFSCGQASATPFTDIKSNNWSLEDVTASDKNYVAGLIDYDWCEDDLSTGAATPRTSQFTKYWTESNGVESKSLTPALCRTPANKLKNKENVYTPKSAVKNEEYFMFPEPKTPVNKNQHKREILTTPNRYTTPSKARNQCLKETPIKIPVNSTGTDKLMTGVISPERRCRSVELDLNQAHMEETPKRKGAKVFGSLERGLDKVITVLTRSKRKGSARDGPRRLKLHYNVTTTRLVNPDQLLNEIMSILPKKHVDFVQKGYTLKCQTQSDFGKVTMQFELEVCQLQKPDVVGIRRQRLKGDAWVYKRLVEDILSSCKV
Sequence of Calcium/calmodulin-dependent protein kinase type 1 (Homo sapiens) (Q14012 whole entry, looked up): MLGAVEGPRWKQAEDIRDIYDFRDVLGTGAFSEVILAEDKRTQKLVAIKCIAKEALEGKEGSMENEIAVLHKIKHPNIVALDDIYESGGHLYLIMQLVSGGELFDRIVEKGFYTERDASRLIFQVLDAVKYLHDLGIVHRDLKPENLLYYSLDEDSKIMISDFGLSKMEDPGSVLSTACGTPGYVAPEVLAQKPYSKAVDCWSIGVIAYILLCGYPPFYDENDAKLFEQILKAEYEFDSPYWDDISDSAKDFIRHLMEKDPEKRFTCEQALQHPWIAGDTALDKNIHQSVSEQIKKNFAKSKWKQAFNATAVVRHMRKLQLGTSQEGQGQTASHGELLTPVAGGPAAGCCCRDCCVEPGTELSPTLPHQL

Compound: COc1ccc2nc3cc(Cl)ccc3c(Nc3ccc(O)c(CN4CCCC4)c3)c2c1
- IC50 (HT-1080): 3.6 µM
- IC50 (SH-SY5Y): 1.2 µM
- IC50 (SK-N-AS): 3.86 µM

Compound: Cc1ccc(S(=O)(=O)/C=C/C#N)cc1
- IC50 (SH-SY5Y): 0.85 µM
- IC50 (SK-N-AS): 1.23 µM

Compound: COc1ccc2nc3cc(Cl)ccc3c(Nc3cc(CN4CCCC4)c(O)c(CN4CCCC4)c3)c2c1
- IC50 (HT-1080): 13.8 µM
- IC50 (SH-SY5Y): 9.7 µM

Compound: COc1ccc2nc3cc(Cl)ccc3c(Nc3cc(CN(C)C)c(O)c(CN(C)C)c3)c2c1
- IC50 (HT-1080): 6.09 µM
- IC50 (SH-SY5Y): 3.41 µM
- IC50 (SK-N-AS): 5.4 µM

Compound: C[C@@H](Oc1cc(-c2cnn(C3CCNCC3)c2)cnc1N)c1c(Cl)ccc(F)c1Cl [CRIZOTINIB]
- IC50 (SH-SY5Y): 0.92 µM
- IC50 (SK-N-AS): 12.1 µM

Compound: CN1CCN(c2ccc(C(=O)Nc3n[nH]c4ccc(Cc5cc(F)cc(F)c5)cc34)c(NC3CCOCC3)c2)CC1 [ENTRECTINIB]
- IC50 (SH-SY5Y): 1.6 µM
- IC50 (SK-N-AS): 4.47 µM

Compound: CCCCCCCCc1ccc(CCC(N)(CO)CO)cc1 [FINGOLIMOD]
- IC50 (SH-SY5Y): 4.71 µM
- IC50 (SK-N-AS): 6.11 µM

Compound: O=C(Nc1ccc([N+](=O)[O-])cc1Cl)c1cc(Cl)ccc1O [NICLOSAMIDE]
- IC50 (SH-SY5Y): 0.87 µM
- IC50 (SK-N-AS): 2.33 µM

Compound: COc1ccc2nc3cc(Cl)ccc3c(Nc3cc(CN4CCCC4)c(O)c(CN4CCCC4)c3)c2n1 [PYRONARIDINE]
- IC50 at 48 h [1]: 3.1 µM
- IC50 (HT-1080): 4.23 µM
- inhibition [2]: 35%
- inhibition [3]: 31%
- IC50 (SH-SY5Y): 1.7 µM
- IC50 [4]: > 10 µM
- IC50 (SK-N-AS): 3.45 µM
- IC50 [5]: 1.3 µM
- inhibition [6]: > 50%

Compound: CCN(CC)CCCC(C)Nc1c2ccc(Cl)cc2nc2ccc(OC)cc12 (centres undefined) [QUINACRINE]
- IC50 (HT-1080): 29 µM
- IC50 (SH-SY5Y): 8.57 µM
